Results on 5 molecules are retold here after ChEMBL document CHEMBL1155551, “First synthesis and antiprotozoal activities of divinyl sulfone-modified carbohydrates” (Bioorg Med Chem Lett, 2010).

pIC50: −log10 of the molar value.

A word on the pIC50: it is the IC50 on a negative log10 scale, so that one unit is a factor of ten. Lower therefore signals a high IC50.

One series relates to Entamoeba histolytica. The experiment in a line: Antiprotozoal activity against Entamoeba histolytica after 24 hrs by trypan blue assay.
Settings: not given
The series is classed as functional, organism-based. In a few lines: (§1)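 Trophozoites kept in TYIS-33 medium, E. histolytica at 37 °C and E. invadens at 25 °C. About 5 × 10⁵ cells/mL exposed to compounds (10 mM stocks in DMSO) for 24 h, with DMSO as negative and metronidazole as positive control. Cells washed in PBS; live cells counted by hemocytometer with trypan blue. IC50 fitted from at least three experiments, each in triplicate.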
As for `C=CS(=O)(=O)C1=C[C@@H](OC)O[C@@H]1COC(c1ccccc1)(c1ccccc1)c1ccccc1`, the negative-log IC50 (pIC50) is 4.42.
Consider `C=CS(=O)(=O)C1=C[C@H](OC)O[C@@H]1COCc1ccccc1`, for which the pIC50 is 4.71.
In turn, `C=CS(=O)(=O)C1=C[C@@H](OC)O[C@@H]1COCc1ccccc1` had a pIC50 of 4.61.
`C=CS(=O)(=O)C1=C[C@H](OC)O[C@@H]1COC(c1ccccc1)(c1ccccc1)c1ccccc1` gave a pIC50 of 4.48.
Still for that read-out and setting: with `Cc1ncc([N+](=O)[O-])n1CCO` [METRONIDAZOLE] the figure was 5.60.

For a further series, the system named is MCF7. The experiment in a line: Cytotoxicity against human MCF7 after 36 hrs by MTT assay. The series is classed as cell-based. As to conditions: mcf7, 48 h, in the assay text read “48 hrs” for “36 hrs”. The method, boiled down:
(§2)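 MCF7 or AH927 cells seeded at 2 × 10³ per well under 5% CO2, 37 °C. After 36 h, compound added at concentrations ranging from 0 to 100, with untreated wells as control. Viability read by MTT after 48 h of treatment.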
In general terms: Tetrazolium assays rely on reduction of a dye to a coloured formazan, in cell work by metabolically active cells.
Consider `C=CS(=O)(=O)C1=C[C@H](OC)O[C@@H]1COCc1ccccc1`, for which the Activity entry was “Non-toxic”.

For a further series, the system named is Entamoeba invadens. Put plainly: Antiprotozoal activity against Entamoeba invadens after 24 hrs by trypan blue assay.
Settings: not given
The format is functional, organism-based. The method, boiled down:
as §1
The molecule `C=CS(=O)(=O)C1=C[C@@H](OC)O[C@@H]1COC(c1ccccc1)(c1ccccc1)c1ccccc1` had a pIC50 of 4.60.
`C=CS(=O)(=O)C1=C[C@H](OC)O[C@@H]1COCc1ccccc1` had a pIC50 of 5.03.
Still for that read-out and setting: with `C=CS(=O)(=O)C1=C[C@@H](OC)O[C@@H]1COCc1ccccc1` the figure was 4.52.
In turn, `C=CS(=O)(=O)C1=C[C@H](OC)O[C@@H]1COC(c1ccccc1)(c1ccccc1)c1ccccc1` had a pIC50 of 4.77.
Same read-out and setting: with `Cc1ncc([N+](=O)[O-])n1CCO` [METRONIDAZOLE] the figure was 5.52.

System in a further series: not listed separately
The experiment in a line: Cytotoxicity against cat AH927 after 36 hrs by MTT assay. As to conditions: Felis catus, 48 h, in the assay text read “48 hrs” for “36 hrs”. In a few lines: as §2
For `C=CS(=O)(=O)C1=C[C@H](OC)O[C@@H]1COCc1ccccc1`, the Activity entry is “Non-toxic”.
